# Test results: ChEMBL document CHEMBL4390684, “The synthesis of 4,6-diaryl-2-pyridones and their bioactivation in CYP1 expressing breast cancer cells” (Bioorg Med Chem Lett, 2019)
# System: MCF7
# Assay: Activation factor, ratio of antiproliferative IC50 of ER positive human MCF7 cells expressing low level of CYP to antiproliferative IC50 of […]-induced ER positive human MCF7 cells expressing CYP1A1
# Type: functional
# Settings: not given
row,Compound,Ratio IC50
1,COc1ccc(-c2cc(-c3ccc4c(c3)OCCO4)cc(=O)[nH]2)c(OC)c1,0.8
2,COc1ccc(OC)c(-c2cc(-c3ccc4c(c3)OCO4)cc(=O)[nH]2)c1,100
3,COc1ccc(/C=C\c2cc(OC)c(OC)c(OC)c2)cc1O [COMBRETASTATIN A4],1
4,CCCOc1ccc(-c2cc(-c3ccc(OC)cc3OC)[nH]c(=O)c2)cc1,5
5,COc1ccc(-c2cc(-c3ccc4c(c3)OCO4)[nH]c(=O)c2)c(OC)c1,18
6,COc1ccc(-c2cc(-c3ccc4c(c3)OCO4)cc(=O)[nH]2)c(OC)c1,5
7,CCCOc1ccc(-c2cc(-c3ccc(OC)c(OC)c3)[nH]c(=O)c2)cc1,3
8,COc1ccccc1-c1cc(-c2ccc3c(c2)OCO3)cc(=O)[nH]1,2
9,COc1cc(-c2cc(-c3ccc4c(c3)OCO4)cc(=O)[nH]2)cc(OC)c1OC,>500

# Target: T1, Cytochrome P450 1A1 (Homo sapiens, UniProt P04798)
# T1 sequence (P04798 whole entry): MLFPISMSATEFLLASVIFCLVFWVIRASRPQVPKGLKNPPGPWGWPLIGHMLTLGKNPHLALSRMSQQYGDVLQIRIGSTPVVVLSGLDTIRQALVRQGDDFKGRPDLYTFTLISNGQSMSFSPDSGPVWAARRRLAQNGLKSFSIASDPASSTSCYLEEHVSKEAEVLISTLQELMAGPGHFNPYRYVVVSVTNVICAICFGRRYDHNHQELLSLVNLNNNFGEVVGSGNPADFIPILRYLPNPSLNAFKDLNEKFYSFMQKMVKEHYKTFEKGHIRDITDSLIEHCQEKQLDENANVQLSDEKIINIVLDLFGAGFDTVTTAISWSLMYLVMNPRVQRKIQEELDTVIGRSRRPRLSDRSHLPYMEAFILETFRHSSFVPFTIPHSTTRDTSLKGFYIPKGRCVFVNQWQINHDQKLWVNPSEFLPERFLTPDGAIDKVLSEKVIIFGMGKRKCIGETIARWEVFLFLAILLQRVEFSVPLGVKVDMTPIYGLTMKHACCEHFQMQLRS
# Assay: Drug metabolism in supersomes expressing human CYP1A1 and coexpressing NADPH reductase assessed as CYP1A1-mediated 4-(3,4-Dihydroxyphenyl)-6-(2,4-dimethoxyphenyl)-1H-pyridin-2-one formation at 10 uM in the presence of NADPH measured at 5 mins interval for 25 mins by reverse phase HPLC method
# Type: ADME
# Settings: recombinant enzyme
# In short: (§1)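 Substrate was incubated with insect-cell Supersomes expressing human CYP1A1 or CYP1B1 plus NADPH reductase, at 20 pmol/mL CYP. Controls used non-CYP Supersomes, or omitted the compound, NADPH or active enzyme. Duplicate samples were taken every 5 min and quenched with ice-cold acetonitrile. After centrifugation, the supernatant was analysed by reverse-phase HPLC for parent depletion (half-life) and metabolite peaks.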
row,Drug metabolism,Compound
1,Metabolite_Detected,COc1ccc(-c2cc(-c3ccc4c(c3)OCO4)cc(=O)[nH]2)c(OC)c1

# Target: T2, Cytochrome P450 1B1 (Homo sapiens, UniProt Q16678)
# T2 sequence (Q16678 whole entry): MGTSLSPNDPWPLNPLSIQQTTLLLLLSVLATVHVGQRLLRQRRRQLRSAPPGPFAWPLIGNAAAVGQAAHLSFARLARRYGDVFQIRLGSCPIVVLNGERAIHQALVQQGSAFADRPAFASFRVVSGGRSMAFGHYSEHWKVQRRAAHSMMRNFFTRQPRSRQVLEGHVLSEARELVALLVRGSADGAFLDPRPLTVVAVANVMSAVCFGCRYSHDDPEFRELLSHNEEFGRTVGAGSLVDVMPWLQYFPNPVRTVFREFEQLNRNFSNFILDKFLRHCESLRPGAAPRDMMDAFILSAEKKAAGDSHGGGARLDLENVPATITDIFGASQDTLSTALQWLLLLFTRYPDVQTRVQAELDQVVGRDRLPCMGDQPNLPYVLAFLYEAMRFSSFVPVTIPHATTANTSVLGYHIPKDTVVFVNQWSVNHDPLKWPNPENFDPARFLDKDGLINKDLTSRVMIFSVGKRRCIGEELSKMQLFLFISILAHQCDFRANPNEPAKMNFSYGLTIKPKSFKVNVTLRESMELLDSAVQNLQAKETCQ
# Assay: Drug metabolism in supersomes expressing human CYP1B1 and coexpressing NADPH reductase assessed as CYP1B1-mediated second metabolite retention time at 10 uM in the presence of NADPH measured at 5 mins interval for 25 mins by reverse phase HPLC method
# Type: ADME
# Settings: recombinant enzyme
# In short: as §1
row,Retention_time [min],Compound
1,9.22,COc1ccc(-c2cc(-c3ccc4c(c3)OCO4)cc(=O)[nH]2)c(OC)c1

# System: not listed separately
# Assay: Selectivity index, ratio of IC50 for human MCF10A cells to IC50 for human MDA-MB-468 cells expressing CYP1A1 and CYP1B1
# Type: toxicity
# Settings: read-out: Ratio IC50
row,Compound,selectivity ratio
1,COc1ccc(-c2cc(-c3ccc4c(c3)OCCO4)cc(=O)[nH]2)c(OC)c1,12
2,COc1ccc(OC)c(-c2cc(-c3ccc4c(c3)OCO4)cc(=O)[nH]2)c1,250
3,COc1ccc(/C=C\c2cc(OC)c(OC)c(OC)c2)cc1O [COMBRETASTATIN A4],0.53
4,CCCOc1ccc(-c2cc(-c3ccc(OC)cc3OC)[nH]c(=O)c2)cc1,125
5,COc1ccc(-c2cc(-c3ccc4c(c3)OCO4)[nH]c(=O)c2)c(OC)c1,13
6,COc1ccc(-c2cc(-c3ccc4c(c3)OCO4)cc(=O)[nH]2)c(OC)c1,1000
7,CCCOc1ccc(-c2cc(-c3ccc(OC)c(OC)c3)[nH]c(=O)c2)cc1,389
8,COc1ccccc1-c1cc(-c2ccc3c(c2)OCO3)cc(=O)[nH]1,40
9,COc1cc(-c2cc(-c3ccc4c(c3)OCO4)cc(=O)[nH]2)cc(OC)c1OC,> 2

# System: MCF7
# Assay: Antiproliferative activity against ER positive human MCF7 cells expressing low level of CYP assessed as reduction in cell viability measured after 96 hrs by MTT assay
# Type: functional, cell-based
# Settings: MCF7, 96 h
# In short: (§2)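 Antiproliferative IC50 values were determined in MCF-7, MDA-MB-468, TCDD-treated MCF-7 (high CYP1A1 expression) and non-tumour MCF-10A breast cells. Each value is the mean of two independent experiments run in quadruplicate.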
row,Compound,IC50 [µM]
1,COc1ccc(OC)c(-c2cc(-c3ccc4c(c3)OCO4)cc(=O)[nH]2)c1,2
2,CCCOc1ccc(-c2cc(-c3ccc(OC)cc3OC)[nH]c(=O)c2)cc1,45
3,COc1ccc(-c2cc(-c3ccc4c(c3)OCO4)cc(=O)[nH]2)c(OC)c1,9
4,COc1cc(-c2cc(-c3ccc4c(c3)OCO4)cc(=O)[nH]2)cc(OC)c1OC,> 100

# Second part, the molecule after the results:
row,IC50 [µM],Compound
1,60,CCCOc1ccc(-c2cc(-c3ccc(OC)c(OC)c3)[nH]c(=O)c2)cc1
2,18,COc1ccc(-c2cc(-c3ccc4c(c3)OCO4)[nH]c(=O)c2)c(OC)c1
3,7,COc1ccccc1-c1cc(-c2ccc3c(c2)OCO3)cc(=O)[nH]1
4,2.5,COc1ccc(-c2cc(-c3ccc4c(c3)OCCO4)cc(=O)[nH]2)c(OC)c1

# System: MCF-10A
# Assay: Cytotoxicity against human MCF10A cells assessed as reduction in cell viability after 96 hrs by MTT assay
# Type: cell-based
# Settings: not given
# In short: as §2
row,Compound,IC50 [µM]
1,COc1ccc(-c2cc(-c3ccc4c(c3)OCCO4)cc(=O)[nH]2)c(OC)c1,6
2,COc1ccc(OC)c(-c2cc(-c3ccc4c(c3)OCO4)cc(=O)[nH]2)c1,5
3,COc1ccc(/C=C\c2cc(OC)c(OC)c(OC)c2)cc1O [COMBRETASTATIN A4],0.0016
4,CCCOc1ccc(-c2cc(-c3ccc(OC)cc3OC)[nH]c(=O)c2)cc1,50
5,COc1ccc(-c2cc(-c3ccc4c(c3)OCO4)[nH]c(=O)c2)c(OC)c1,80
6,COc1ccc(-c2cc(-c3ccc4c(c3)OCO4)cc(=O)[nH]2)c(OC)c1,40
7,CCCOc1ccc(-c2cc(-c3ccc(OC)c(OC)c3)[nH]c(=O)c2)cc1,70
8,COc1ccccc1-c1cc(-c2ccc3c(c2)OCO3)cc(=O)[nH]1,28
9,COc1cc(-c2cc(-c3ccc4c(c3)OCO4)cc(=O)[nH]2)cc(OC)c1OC,> 100

# Target: T2, Cytochrome P450 1B1
# Assay: Drug metabolism in supersomes expressing human CYP1B1 and coexpressing NADPH reductase assessed as CYP1B1-mediated 4-(3,4-Dihydroxyphenyl)-6-(2,4-dimethoxyphenyl)-1H-pyridin-2-one formation at 10 uM in the presence of NADPH measured at 5 mins interval for 25 mins by reverse phase HPLC method
# Type: ADME
# Settings: recombinant enzyme
# In short: as §1
row,Drug metabolism,Compound
1,Metabolite_Detected,COc1ccc(-c2cc(-c3ccc4c(c3)OCO4)cc(=O)[nH]2)c(OC)c1

# System: MDA-MB-468
# Assay: Antiproliferative activity against ER negative human MDA-MB-468 cells expressing CYP1A1 and CYP1B1 assessed as reduction in cell viability measured after 96 hrs by MTT assay
# Type: functional, cell-based
# Settings: MDA-MB-468, 96 h
# In short: as §2
row,Compound,IC50 [nM]
1,COc1ccc(OC)c(-c2cc(-c3ccc4c(c3)OCO4)cc(=O)[nH]2)c1,20
2,COc1ccc(/C=C\c2cc(OC)c(OC)c(OC)c2)cc1O [COMBRETASTATIN A4],3
3,CCCOc1ccc(-c2cc(-c3ccc(OC)cc3OC)[nH]c(=O)c2)cc1,400
4,COc1ccc(-c2cc(-c3ccc4c(c3)OCO4)cc(=O)[nH]2)c(OC)c1,40
5,COc1cc(-c2cc(-c3ccc4c(c3)OCO4)cc(=O)[nH]2)cc(OC)c1OC,50000

# Next, values leading:
row,IC50 [nM],Compound
1,180,CCCOc1ccc(-c2cc(-c3ccc(OC)c(OC)c3)[nH]c(=O)c2)cc1
2,6000,COc1ccc(-c2cc(-c3ccc4c(c3)OCO4)[nH]c(=O)c2)c(OC)c1
3,700,COc1ccccc1-c1cc(-c2ccc3c(c2)OCO3)cc(=O)[nH]1
4,500,COc1ccc(-c2cc(-c3ccc4c(c3)OCCO4)cc(=O)[nH]2)c(OC)c1

# System: MCF7
# Assay: Antiproliferative activity against […]-induced ER positive human MCF7 cells expressing CYP1A1 assessed as reduction in cell viability after 96 hrs by MTT assay
# Type: functional, cell-based
# Settings: MCF7, 96 h
# In short: as §2
row,Compound,IC50 [nM]
1,COc1ccc(OC)c(-c2cc(-c3ccc4c(c3)OCO4)cc(=O)[nH]2)c1,20
2,COc1ccc(/C=C\c2cc(OC)c(OC)c(OC)c2)cc1O [COMBRETASTATIN A4],2
3,CCCOc1ccc(-c2cc(-c3ccc(OC)cc3OC)[nH]c(=O)c2)cc1,9000
4,COc1ccc(-c2cc(-c3ccc4c(c3)OCO4)cc(=O)[nH]2)c(OC)c1,1800
5,COc1cc(-c2cc(-c3ccc4c(c3)OCO4)cc(=O)[nH]2)cc(OC)c1OC,200

# The remaining lines, values ahead:
row,IC50 [nM],Compound
1,20000,CCCOc1ccc(-c2cc(-c3ccc(OC)c(OC)c3)[nH]c(=O)c2)cc1
2,1000,COc1ccc(-c2cc(-c3ccc4c(c3)OCO4)[nH]c(=O)c2)c(OC)c1
3,3500,COc1ccccc1-c1cc(-c2ccc3c(c2)OCO3)cc(=O)[nH]1
4,3000,COc1ccc(-c2cc(-c3ccc4c(c3)OCCO4)cc(=O)[nH]2)c(OC)c1

# System: MCF-10A
# Assay: Antiproliferative activity against human MCF10A cells assessed as reduction in cell viability in presence of CYP 1 inhibitor alpha-naphthoflavone at 1 uM measured after 96 hrs by MTT assay
# Settings: not given
row,Compound,IC50 [µM]
1,COc1ccc(-c2cc(-c3ccc4c(c3)OCO4)cc(=O)[nH]2)c(OC)c1,> 100

# System: MCF7
# Assay: Antiproliferative activity against ER positive human MCF7 cells expressing low level of CYP assessed as reduction in cell viability in presence of CYP 1 inhibitor alpha-naphthoflavone at 1 uM measured after 96 hrs by MTT assay
# Type: functional, cell-based
# Settings: MCF7, 96 h
row,IC50 [µM],Compound
1,12,COc1ccc(-c2cc(-c3ccc4c(c3)OCO4)cc(=O)[nH]2)c(OC)c1

# System: MDA-MB-468
# Assay: Antiproliferative activity against ER negative human MDA-MB-468 cells expressing CYP1A1 and CYP1B1 assessed as reduction in cell viability in presence of CYP 1 inhibitor alpha-naphthoflavone at 1 uM measured after 96 hrs by MTT assay
# Type: functional, cell-based
# Settings: MDA-MB-468, 96 h
row,IC50 [µM],Compound
1,> 100,COc1ccc(-c2cc(-c3ccc4c(c3)OCO4)cc(=O)[nH]2)c(OC)c1

# System: MCF7
# Assay: Antiproliferative activity against […]-induced ER positive human MCF7 cells expressing CYP1A1 assessed as reduction in cell viability in presence of CYP 1 inhibitor alpha-naphthoflavone measured after 96 hrs by MTT assay
# Type: functional, cell-based
# Settings: MCF7, 96 h
row,IC50 [µM],Compound
1,9,COc1ccc(-c2cc(-c3ccc4c(c3)OCO4)cc(=O)[nH]2)c(OC)c1

# Target: T3, CYP1B1 (Homo sapiens, UniProt Q16678)
# T3 sequence (Q16678 whole entry): T2 sequence (Q16678 whole entry)
# Assay: Drug metabolism in supersomes expressing human CYP1B1 and coexpressing NADPH reductase assessed as CYP1B1-mediated drug metabolism by measuring compound half life at 10 uM in the presence of NADPH measured at 5 mins interval for 25 mins by reverse phase HPLC analysis
# Type: ADME
# Settings: not given
# In short: as §1
row,half-life at 10 µM [min],Compound
1,30.1,COc1ccc(-c2cc(-c3ccc4c(c3)OCO4)cc(=O)[nH]2)c(OC)c1

# Target: T4, CYP1A1 (Homo sapiens, UniProt P04798)
# T4 sequence (P04798 whole entry): T1 sequence (P04798 whole entry)
# Assay: Drug metabolism in supersomes expressing human CYP1A1 and coexpressing NADPH reductase assessed as CYP1A1-mediated drug metabolism by measuring compound half life at 10 uM in the presence of NADPH measured at 5 mins interval for 25 mins by reverse phase HPLC analysis
# Type: ADME
# Settings: not given
# In short: as §1
row,half-life at 10 µM [min],Compound
1,12.9,COc1ccc(-c2cc(-c3ccc4c(c3)OCO4)cc(=O)[nH]2)c(OC)c1
